Measured values: ChEMBL document CHEMBL3632541, “Synthesis, antileishmanial activity and cytotoxicity of 2,3-diaryl- and 2,3,8-trisubstituted imidazo[1,2-a]pyrazines” (Eur J Med Chem, 2015)
In brackets after ≈: the same amount, converted by molar mass. Activity calls are given as the source filed them. The rule behind the calls is not given here.

How the values were obtained:
[1] = Inhibition of Leishmania major CK1.2 using RRKHAAIGpSAYSITA as substrate and [gamma-33P]ATP after 30 mins by scintillation counting
Summary of the method: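 Recombinant His-tagged L. major CK1.2 from E. coli, purified on cobalt beads. Assayed as for the porcine enzyme: CKS peptide substrate, 15 μM [γ-³³P]ATP, 30 min at 30 °C, P81 capture and scintillation counting. Activity as % of the no-inhibitor value.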

[2] = Cytotoxicity against human MCF7 cells assessed as growth inhibition after 48 hrs by SRB assay method; assay type: cell-based
Summary of the method: (§1)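 Cells plated in growth medium and allowed to attach 24 h (37 °C, 5% CO₂). Time-zero plate fixed with TCA. Serial 4-fold dilutions added for 48 h. Cells fixed with cold TCA, stained with 0.2% SRB, dye solubilized in 10 mM Tris pH 10.5, absorbance read at 510 nm. GI50 is 50% absorbance reduction versus solvent controls, by linear regression. K562 counted by Coulter counter instead. 5-FU reference.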

[3] = Cytotoxicity against human K562 cells assessed as growth inhibition after 48 hrs by Coulter counter cell counting
[4] = Cytotoxicity against human M14 cells assessed as growth inhibition after 48 hrs by SRB assay method; assay type: cell-based; summary of the method: as §1
[5] = Cytotoxicity against human H460 cells assessed as growth inhibition after 48 hrs by SRB assay method; assay type: cell-based, NCI-H460; summary of the method: as §1
[6] = Therapeutic index, ratio of IC50 for BALB/c mouse peritoneal macrophages to IC50 for promastigote form of Leishmania major (MHOM/IL/81/BNI); conditions: read-out: Ratio IC50
[7] = Therapeutic index, ratio of IC50 for BALB/c mouse 3T3 clone A31 cells to IC50 for promastigote form of Leishmania major (MHOM/IL/81/BNI); assay type: cell-based; conditions: read-out: Ratio IC50
[8] = Inhibition of native porcine brain CK1 delta/epsilon using RRKHAAIGpSAYSITA as substrate and [gamma-33P]ATP after 30 mins by scintillation counting; parameters: species or system Sus scrofa
Summary of the method: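 Native porcine brain CK1δ/ε, in threefold-diluted buffer A (25 mM Mops pH 7.2, 15 mM MgCl₂, 5 mM EGTA, 1 mM DTT, phosphatase inhibitors). 25 μM CKS peptide substrate, 15 μM [γ-³³P]ATP, 30 min at 30 °C. Stopped on P81 paper, washed in 1% phosphoric acid, counted by scintillation. Blank subtracted; activity as % of the no-inhibitor value; DMSO controls.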

[9] = Cytotoxicity against BALB/c mouse 3T3 clone A31 cells after 48 hrs by SRB assay method; assay type: cell-based; conditions: A31, 48 h; summary of the method: as §1
[10] = Cytotoxicity against human HT-29 cells assessed as growth inhibition after 48 hrs by SRB assay method; assay type: cell-based; summary of the method: as §1
Leishmania major [11] = assay: Antileishmanial activity against promastigote form of Leishmania major MHOM/IL/81/BNI after 96 hrs by spectrofluorimetric micromethod; assay type: functional, organism-based
[12] = Cytotoxicity against human HuTu 80 cells assessed as growth inhibition after 48 hrs by SRB assay method; assay type: cell-based, HuTu80; summary of the method: as §1
[13] = Cytotoxicity against BALB/c mouse peritoneal macrophages assessed as cell viability after 48 hrs by trypan blue dye exclusion method; assay type: cell-based; conditions: Peritoneal macrophage cell
[14] = Cytotoxicity against human DU145 cells assessed as growth inhibition after 48 hrs by SRB assay method; assay type: cell-based, DU-145; summary of the method: as §1
[15] = Therapeutic index, ratio of IC50 for BALB/c mouse peritoneal macrophages to IC50 for amastigote form of Leishmania major (MHOM/IL/81/BNI) in BALB/c mouse peritoneal macrophages; conditions: read-out: Ratio IC50
Leishmania major [16] = assay: Antileishmanial activity against amastigote form of Leishmania major MHOM/IL/81/BNI amastigote in Balb/c mouse peritoneal macrophages after 4 days by May-Grunwald-Giemsa staining-based microscopic analysis; assay type: functional, organism-based; conditions: 96 h
Summary of the method: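 Peritoneal macrophages from Balb/c mice, 1.5 10⁵ cell/mL in RPMI 1640 + 15% FBS, left 24 h on glass slides (37 °C, 5% CO₂), then infected 24 h with stationary-phase promastigotes (1.5 × 10⁶/mL). Washed cultures exposed to 100, 10, 1 and 0.1 µM for 4 days. Fixed with methanol, Giemsa-stained. Amastigotes counted in 100 macrophages per duplicate well; IC50 from amastigotes/macrophage. Done twice.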

Leishmania amazonensis = assay: Antileishmanial activity against axenic amastigote stage of Leishmania amazonensis MHOM/BR/76/LTB-012 by MTT method; assay type: functional, organism-based
Summary of the method: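 Axenic amastigotes, grown in MAA/20 medium at 32 ± 1 °C. IC50 by MTT micromethod; compounds from 10 mM DMSO stocks, DMSO ≤1% final.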

SMILES | IC50 [1] [µM] | GI50 at 48 h [2] [µg/mL] | GI50 at 48 h [3] [µg/mL] | GI50 at 48 h [4] [µg/mL] | GI50 at 48 h [5] [µg/mL] | selectivity ratio [6] | selectivity ratio [7] | IC50 [8] [µM] | IC50 [9] [µM] | GI50 at 48 h [10] [µg/mL] | IC50 (Leishmania major [11]) [µM] | GI50 at 48 h [12] [µg/mL] | IC50 [13] [µM] | GI50 at 48 h [14] [µg/mL] | selectivity ratio [15] | IC50 (Leishmania major [16]) [µM] | Activity (Leishmania amazonensis)
Fc1ccc(-c2nc3c(NCCN4CCOCC4)nccn3c2-c2ccncc2)cc1 | 0.62 | 19 (≈ 45.4 µM) | 21 (≈ 50.2 µM) | 36 (≈ 86 µM) | 20 (≈ 47.8 µM) | 2.4 | 2.9 | 2.7 | 47.8 | 27 (≈ 64.5 µM) | 16.5 | 28 (≈ 66.9 µM) | 40.3 | 39 (≈ 93.2 µM) |  |  | 
Clc1cccc(-c2c(-c3ccccc3)nc3cnccn23)c1 |  |  |  |  |  | 3.5 |  |  |  |  | 14.5 |  | 51.5 |  |  |  | 
N=C(N)c1ccc(OCCCCCOc2ccc(C(=N)N)cc2)cc1 [PENTAMIDINE] |  |  |  |  |  | 33.2 |  |  |  |  | 4.6 |  | 153 |  | 50.9 | 3 | 
CN(C)CCNc1nccn2c(-c3ccncc3)c(-c3ccccc3)nc12 | 0.51 | 6 (≈ 16.7 µM) | 15 (≈ 41.8 µM) | 27 (≈ 75.3 µM) | 40 (≈ 112 µM) | 0.9 | 1.3 | 1.6 | 86.5 | 6 (≈ 16.7 µM) | 68.8 | 32 (≈ 89.3 µM) | 64.9 | 47 (≈ 131 µM) |  |  | 
c1ccc(-c2nc3cnccn3c2-c2ccncc2)cc1 | 1.3 |  |  |  |  | 7.7 |  | 3.3 |  |  | 20.1 |  | 154 |  | 57 | 2.7 | inactive
COc1ccc(-c2c(-c3ccccc3)nc3cnccn23)cc1 | > 10 |  |  |  |  | 3.5 |  |  |  |  | 17.4 |  | 60.2 |  |  |  | 
CN(C)c1nccn2c(I)c(-c3ccccc3)nc12 | > 10 | 3 (≈ 8.24 µM) | 16 (≈ 43.9 µM) | > 125 | 47 (≈ 129 µM) | 4.3 | 5.3 | > 10 | 35.7 | 38 (≈ 104 µM) | 6.8 | 44 (≈ 121 µM) | 29.2 | 39 (≈ 107 µM) |  |  | 
CCOC(=O)c1ccc(-c2c(-c3ccccc3)nc3cnccn23)cc1 | > 10 |  |  |  |  | 2.9 |  |  |  |  | 17.5 |  | 49.8 |  |  |  | 
CN(C)CCNc1nccn2c(I)c(-c3ccc(F)cc3)nc12 | > 10 | 5 (≈ 11.8 µM) | 43 (≈ 101 µM) | 4 (≈ 9.41 µM) | 9 (≈ 21.2 µM) | 1.4 | 0.8 | > 10 | 18.8 | 4 (≈ 9.41 µM) | 24.7 | 6 (≈ 14.1 µM) | 33.8 | 13 (≈ 30.6 µM) |  |  | 
c1ccc(-c2nc3cnccn3c2-c2ccccc2)cc1 | > 10 |  |  |  |  | 1.6 |  |  |  |  | 26.2 |  | 41.4 |  |  |  | 
CN(C)c1nccn2c(I)c(-c3ccc(F)cc3)nc12 | > 10 | 3 (≈ 7.85 µM) | > 125 | > 125 | 25 (≈ 65.4 µM) |  |  | > 10 | 99.4 | > 125 | > 100 | 22 (≈ 57.6 µM) |  | 40 (≈ 105 µM) |  |  | 
O=c1[nH]cc(F)c(=O)[nH]1 [FLUOROURACIL] |  | 0.3 (≈ 2.31 µM) | 0.9 (≈ 6.92 µM) | 0.7 (≈ 5.38 µM) | 0.3 (≈ 2.31 µM) |  |  |  |  | 0.4 (≈ 3.08 µM) |  | 0.4 (≈ 3.08 µM) |  | 1 (≈ 7.69 µM) |  |  | 
CN(C)CCNc1nccn2c(-c3ccncc3)c(-c3ccc(F)cc3)nc12 | 0.52 | 8 (≈ 21.3 µM) | 14 (≈ 37.2 µM) | 19 (≈ 50.5 µM) | 34 (≈ 90.3 µM) | 1.6 | 2.9 | 1.6 | 101 | 8 (≈ 21.3 µM) | 35.3 | 24 (≈ 63.8 µM) | 57.8 | 52 (≈ 138 µM) |  |  | 
CN(C)CCNc1nccn2c(I)c(-c3ccccc3)nc12 | > 10 | 9 (≈ 22.1 µM) | 5 (≈ 12.3 µM) | 4 (≈ 9.82 µM) | 13 (≈ 31.9 µM) | 2.8 | 1.3 | > 10 | 31.9 | 4 (≈ 9.82 µM) | 24.2 | 12 (≈ 29.5 µM) | 68.6 | 20 (≈ 49.1 µM) |  |  | 
Ic1c(-c2ccccc2)nc2c(NCCN3CCOCC3)nccn12 | > 10 | 29 (≈ 64.5 µM) | 18 (≈ 40.1 µM) | 179 (≈ 398 µM) | 121 (≈ 269 µM) | 3 | 22.3 | > 10 | 236 | 22 (≈ 49 µM) | 10.6 | 33 (≈ 73.4 µM) | 31.4 | 47 (≈ 105 µM) |  |  | 
c1ccc(-c2nc3c(NCCN4CCOCC4)nccn3c2-c2ccncc2)cc1 | 2.4 |  |  |  |  | 2.2 |  | 3.3 |  |  | 23.5 |  | 51.7 |  |  |  | 
Clc1cc(Cl)cc(-c2c(-c3ccccc3)nc3cnccn23)c1 | > 10 |  |  |  |  | 3.4 |  |  |  |  | 10.3 |  | 35.6 |  |  |  | 
O=[N+]([O-])c1ccc(-c2c(-c3ccccc3)nc3cnccn23)cc1 | > 10 |  |  |  |  | 4.2 |  |  |  |  | 27.6 |  | 114 |  |  |  | 
